# Measurements taken from ChEMBL document CHEMBL3351814, “Discovery of selective hexapeptide agonists to human neuromedin U receptors types 1 and 2” (J Med Chem, 2014).
# The source made the active and inactive calls. No cut-off for these calls is given here. Where a SMILES comes first, the peptide text is derived from it. [ ]: non-standard residue; d: D form. The star is where a group is joined. Propanoyl(3-(3-pyridyl)) = O=C(CCc1cccnc1)*; 2Nal = N[C@@H](Cc1ccc2ccccc2c1)C(=O)O; Propanoyl(3-cHex) = O=C(CCC1CCCCC1)*; Hydrocinnamoyl = O=C(CCc1ccccc1)*; Dap = NC[C@H](N)C(=O)O
# What was measured:
# [1] = target: T1, Neuromedin-U receptor 1 (Homo sapiens) (UniProt Q9HB89); assay: Agonist activity at human NMUR1 expressed in CHO cells at 10^-12 to 10^-6 M by calcium mobilization assay relative to NMU; format: functional, cell-based
# T1 sequence (whole entry): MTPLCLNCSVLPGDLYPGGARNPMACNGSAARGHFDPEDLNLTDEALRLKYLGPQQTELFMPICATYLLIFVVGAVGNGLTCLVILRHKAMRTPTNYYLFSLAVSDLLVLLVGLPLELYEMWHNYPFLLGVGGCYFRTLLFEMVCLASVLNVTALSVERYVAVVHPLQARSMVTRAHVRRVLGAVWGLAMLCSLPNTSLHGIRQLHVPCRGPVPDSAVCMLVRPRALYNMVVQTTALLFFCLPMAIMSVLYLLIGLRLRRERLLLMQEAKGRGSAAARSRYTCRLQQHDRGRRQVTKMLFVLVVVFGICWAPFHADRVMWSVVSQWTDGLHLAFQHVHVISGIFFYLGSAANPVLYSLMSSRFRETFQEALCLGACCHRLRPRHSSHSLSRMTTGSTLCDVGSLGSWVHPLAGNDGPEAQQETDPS
# Method in brief: (§1)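 CHO cells stably expressing human NMUR1 (CHO/NMUR1-9) or NMUR2 (CHO/NMUR2-8), selected with G418, seeded 2.0 × 10^4 cells/well. Cells loaded 40 min with 4 μM Fluo-4-AM in HBSS/10 mM HEPES/2.5 mM probenecid pH 7.4. Peptides from 20 mM DMSO stocks applied at 10−12 to 10−6 M final, triplicate, FLIPR read-out. PC50 is the concentration giving 50% of the response to hNMU at 1000 nM.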
# Neuromedin-U receptor 2 [2] = target: T2, Neuromedin-U receptor 2 (Homo sapiens, UniProt Q9GZQ4); assay: Agonist activity at human NMUR2 expressed in HEK293 cells at 1 to 100 nM by calcium mobilization assay relative to NMU; format: functional, cell-based
# T2 sequence (Q9GZQ4 whole entry): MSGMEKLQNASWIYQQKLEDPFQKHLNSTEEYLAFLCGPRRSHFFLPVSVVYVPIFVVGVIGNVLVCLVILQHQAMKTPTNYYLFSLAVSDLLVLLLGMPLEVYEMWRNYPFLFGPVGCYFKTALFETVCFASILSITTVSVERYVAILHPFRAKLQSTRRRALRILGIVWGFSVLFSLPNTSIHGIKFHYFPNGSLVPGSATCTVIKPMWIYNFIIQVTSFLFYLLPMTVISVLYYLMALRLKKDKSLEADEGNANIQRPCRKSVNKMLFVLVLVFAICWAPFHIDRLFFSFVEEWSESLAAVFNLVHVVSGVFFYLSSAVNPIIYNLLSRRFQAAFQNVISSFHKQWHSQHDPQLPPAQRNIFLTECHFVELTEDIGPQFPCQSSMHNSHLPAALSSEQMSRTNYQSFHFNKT
# Method in brief: (§2)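 HEK293 cells transiently transfected with human NMUR1 or NMUR2 plasmid (FuGENE6), reseeded 18 h post-transfection at 4.0 × 10^4 cells/well on poly-D-lysine. After 18 h, loaded 40 min with 4 μM Fluo-4-AM in HBSS/HEPES/probenecid buffer pH 7.4 with 1% FCS, then washed. Peptides in buffer with 0.05% BSA and 0.001% Triton X-100. Maximal FLIPR signal expressed as % of hNMU at 1000 nM.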
# Neuromedin-U receptor 2 [3] = target: T2, Neuromedin-U receptor 2; assay: Agonist activity at human NMUR2 expressed in CHO cells at 10^-12 to 10^-6 M by calcium mobilization assay relative to NMU; format: functional, cell-based; method in brief: as §1
# Neuromedin-U receptor 1 [4] = target: T3, Neuromedin-U receptor 1 (Homo sapiens, UniProt Q9HB89); assay: Partial agonist activity at human NMUR1 expressed in CHO cells by calcium mobilization assay; format: functional, cell-based
# T3 sequence (Q9HB89 whole entry): T1 sequence (whole entry)
# Method in brief: (§3)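 Calcium mobilization in CHO cells stably expressing human NMUR1 or NMUR2, Fluo-4-AM loaded, read on a fluorometric imaging plate reader. Peptides tested at 10−12 to 10−6 M final in triplicate. EC50 derived from the curves. Intrinsic activity is the maximal response as % of the endogenous agonist hNMU.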
# Homo sapiens [5] = species: Homo sapiens; assay: Selectivity ratio of PC50 for human NMUR2 to PC50 for human NMUR1
# Method in brief: (§4)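 Ratio of PC50 values from the CHO stable-line calcium assays. NMUR1 selectivity is PC50(NMUR2)/PC50(NMUR1); NMUR2 selectivity is PC50(NMUR1)/PC50(NMUR2).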
# [6] = target: T1, Neuromedin-U receptor 1 (Homo sapiens); assay: Agonist activity at human NMUR1 expressed in CHO cells assessed as concentration required to induce 50% response by calcium mobilization assay relative to NMU; format: functional, cell-based; method in brief: as §1
# [7] = target: T1, Neuromedin-U receptor 1 (Homo sapiens); assay: Agonist activity at human NMUR1 expressed in HEK293 cells at 1 to 100 nM by calcium mobilization assay relative to NMU; format: functional, cell-based; method in brief: as §2
# Neuromedin-U receptor 2 [8] = target: T2, Neuromedin-U receptor 2; assay: Partial agonist activity at human NMUR2 expressed in CHO cells by calcium mobilization assay; format: functional, cell-based; method in brief: as §3
# Neuromedin-U receptor 2 [9] = target: T2, Neuromedin-U receptor 2; assay: Agonist activity at human NMUR2 expressed in CHO cells assessed as concentration required to induce 50% response by calcium mobilization assay relative to NMU; format: functional, cell-based; method in brief: as §1
# Homo sapiens [10] = species: Homo sapiens; assay: Selectivity ratio of PC50 for human NMUR1 to PC50 for human NMUR2; method in brief: as §4
# [11] = target: T1, Neuromedin-U receptor 1 (Homo sapiens); assay: Agonist activity at human NMUR1 expressed in HEK293 cells at 10 nM by calcium mobilization assay relative to NMU; format: functional, cell-based; method in brief: as §2
# [12] = target: T1, Neuromedin-U receptor 1 (Homo sapiens); assay: Agonist activity at human NMUR1 expressed in HEK293 cells at 1 nM by calcium mobilization assay relative to NMU; format: functional, cell-based; method in brief: as §2
# Neuromedin-U receptor 2 [13] = target: T2, Neuromedin-U receptor 2; assay: Agonist activity at human NMUR2 expressed in CHO cells by calcium mobilization assay; format: functional, cell-based; method in brief: as §3
# Neuromedin-U receptor 2 [14] = target: T2, Neuromedin-U receptor 2; assay: Agonist activity at human NMUR2 expressed in HEK293 cells at 10 nM by calcium mobilization assay relative to NMU; format: functional, cell-based; method in brief: as §2
# Neuromedin-U receptor 2 [15] = target: T2, Neuromedin-U receptor 2; assay: Agonist activity at human NMUR2 expressed in HEK293 cells at 1 nM by calcium mobilization assay relative to NMU; format: functional, cell-based; method in brief: as §2
# Neuromedin-U receptor 1 [16] = target: T3, Neuromedin-U receptor 1; assay: Agonist activity at human NMUR1 expressed in CHO cells by calcium mobilization assay; format: functional, cell-based
Intrinsic activity [1] [%],Activity (Neuromedin-U receptor 2 [2]),Intrinsic activity (Neuromedin-U receptor 2 [3]) [%],EC50 (Neuromedin-U receptor 1 [4]) [nM],Selectivity ratio (Homo sapiens [5]),Activity [6] [nM],Activity [7],EC50 (Neuromedin-U receptor 2 [8]) [nM],Activity (Neuromedin-U receptor 2 [9]) [nM],Selectivity ratio (Homo sapiens [10]),Activity [11] [%],Activity [12] [%],EC50 (Neuromedin-U receptor 2 [13]) [nM],Activity (Neuromedin-U receptor 2 [14]) [%],Activity (Neuromedin-U receptor 2 [15]) [%],EC50 (Neuromedin-U receptor 1 [16]) [nM],Molecule
71,Active,82,9,0.9,20,Active,8.4,18,1.1,,,,,,,CC(C)C[C@H](NC(=O)CCc1ccccc1)C(=O)N[C@@H](Cc1ccccc1)C(=O)N[C@@H](CCCNC(=N)N)C(=O)N1CCC[C@H]1C(=O)N[C@@H](CCCNC(=N)N)C(=O)N[C@@H](CC(N)=O)C(N)=O (Hydrocinnamoyl-LFRPRN-NH2)
79,,,2.2,49,5.1,Active,,249,0.02,84,63,,,,,N=C(N)NCCC[C@H](NC(=O)[C@@H]1CCCN1C(=O)[C@H](CCCNC(=N)N)NC(=O)[C@H](Cc1ccccc1)NC(=O)[C@H](Cc1ccc2ccccc2c1)NC(=O)CCc1cccnc1)C(=O)N[C@@H](CC(N)=O)C(N)=O ({Propanoyl(3-(3-pyridyl))}-[2Nal]FRPRN-NH2)
,,98,,< 0.0066,> 1000,,,6.6,> 152,,,6.4,88,70,,CC(C)C[C@H](NC(=O)CCC1CCCCC1)C(=O)N[C@@H](CC(C)C)C(=O)N[C@@H](CN)C(=O)N1CCC[C@H]1C(=O)N[C@@H](CCCNC(=N)N)C(=O)N[C@@H](CC(N)=O)C(N)=O ({Propanoyl(3-cHex)}-LL[Dap]PRN-NH2)
,,,,5.8,0.43,,,2.5,0.17,,,2.5,,,0.43,H-FRVDEEFQSPFASQSRGYFLFRPRN-NH2
